# Pyk2 oligo antag: Pyk2 (human) oligomerization antagonism; AID 1347419; Q293 cells, Pyk2 FERM NanoBiT luminescence; stronger effect = lower value; Q14289; actives 0.83% (n = 99,000); z-score (the deposit names both 25 µM and 10 µM);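 active = Z-score of -3 or lower, scaled per plate to the spread of control and sample wells; inactive = z-score above -3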;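 also: negative z-score means lost luminescence so less FERM oligomerization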
# E coli WT exp: growth inhibitors of E. coli BW25113 wild type; OD600 absorbance; growth inhibition, % at 100 µM; actives 0.15% (n = 98,000);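 active = growth inhibition above about 50% at one test dose, limit read from the data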;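 also: growth measured after 20 h incubation at 37 °C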
# PostGolgi yeast: growth inhibition of a yeast mutant, post-Golgi transport screen; inhibition, % at 10 µM; actives 0.9% (n = 98,000); post-Golgi transport phenotypic cell assay;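 also: yeast cells grown in 1536-well plates; yeast grown about 18 h at 30C before absorbance read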
# Ecoli tolC: growth inhibitors of E. coli BW25113 tolC mutant. OD615. AID 573. growth inhibition, % at 10 µM (by protocol). actives 2.2% (n = 65,000);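 active = growth inhibition at or above a cutoff equal to the mean over every tested compound plus 3 SD, cut at about 60% in these data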;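 also: growth measured after 20 h incubation at 37 °C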
#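 Test system: tolC-deleted E. coli BW25113; medium: LB with kanamycin 50 µg/mL; compound: single-point testing at 10 µM; incubation: 20 h compound exposure of bacteria at 37 °C; signal: OD at 615 nm; evaluation: growth inhibition in percent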
# PostGolgi ctrl: growth of the yeast control strain, post-Golgi counter-screen; efflux-deficient yeast background strain, growth absorbance A615, 16 h; actives 5% (n = 98,000); inhibition, % at 10 µM
# Candida biofilm: kills Candida albicans biofilms. C. albicans biofilm + clotrimazole, Alamar Blue. AID 834. actives 0.14% (n = 85,000). inhibition, % at 6 µM;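 active = inhibition above 20%; inactive = inhibition below 20%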;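 also: preformed 24 hr biofilms exposed to compound for 48 hr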
# A number is an active result; . = inactive; / = no result given. Shown are actives, neighbours in structure and some others; about 6.5% of the full set was active somewhere. Rule as the data show it, unless noted: active = inhibition above about 30%; inactive = the rest.
SMILES,Pyk2 oligo antag,E coli WT exp,PostGolgi yeast,Ecoli tolC,PostGolgi ctrl,Candida biofilm
C/C(=N\S(=O)(=O)c1ccc(C)cc1)N1CCN(S(=O)(=O)c2ccccc2)C1,.,.,.,.,31,/
Cc1ccccc1Cc1c(C)nc2c(C(=O)NCc3ccc4c(c3)OCO4)cnn2c1C,.,.,.,/,.,.
Cc1cc(N2CCN(S(=O)(=O)c3ccc4c(c3)OCCO4)CC2)n2ncnc2n1,.,.,.,.,.,.
O=C(Nc1ccc(-n2nncc2-c2ccco2)cc1)c1ccc(F)cc1,.,.,.,.,.,.
CCCn1c(NC(=O)c2cccc(S(=O)(=O)N3CCCC3)c2)nc2ccccc21,-3.9,.,.,.,36,.
CC1CCCN(S(=O)(=O)c2ccc(C(=O)Nc3nnc(-c4ccccc4Cl)o3)cc2)C1 (stereo not drawn),-3.8,.,.,100,.,.
COc1cc(OC)cc(C(=O)N/N=C/c2ccc(OC)c(COc3ccc4ccccc4c3)c2)c1,.,.,.,/,.,/
CC(=O)N1N=C(c2ccc(C)cc2)OC1c1ccc(C)cc1 (stereo not drawn),.,.,.,/,34,.
O=C(COC(=O)c1cccc(S(=O)(=O)N2CCc3ccccc3C2)c1)NCc1ccco1,.,.,.,.,43.5,.
CCCCCCCCC[n+]1cccc2c3ccccc3ccc21,.,70,.,/,98,/
c1ccc(-c2nc(NCc3ccco3)c3ccccc3n2)nc1,.,.,.,83,.,.
N=c1c2c(-c3ccccc3)c(-c3ccccc3)oc2ncn1CCN1CCOCC1,.,.,.,.,72,.
COc1ccc(-c2nn(CC(=O)Nc3ccc(Cl)c(Cl)c3)c(=O)c3ccccc23)cc1,.,.,.,/,32,.
Cc1ccc(NC(C)c2cc(Cl)ccc2O)cc1 (stereo not drawn),.,.,.,/,.,35
CCC(=O)N1CCc2cc(S(=O)(=O)N3CCc4ccccc43)ccc21,.,.,.,.,.,.
O=C(CSc1nnc(Cc2ccccc2)n1Cc1ccco1)NC12CC3CC(CC(C3)C1)C2,.,.,.,82.7,.,.
CCCc1nnc(NC(=O)c2ccc(N3C(=O)C4C5C=CC(C5)C4C3=O)cc2)s1 (stereo not drawn),-3.23,.,.,/,.,.
COc1ccc(S(=O)(=O)NNC(=O)C2Cc3c(ccc4ccccc34)O2)cc1 (stereo not drawn),.,.,.,/,.,/
Cc1ccc(OCCn2cc(C(=S)N3CCCC3)c3ccccc32)cc1C,.,.,.,/,31.1,/
c1ccc(N2CCN(c3nc(NCc4ccco4)c4ccccc4n3)CC2)cc1,.,.,.,.,.,/
Clc1cccc(CSc2nnc(-c3ccccn3)n2Cc2ccco2)c1,.,.,.,100,.,.
Cc1ccccc1C(=O)NC1CCN(CC(=O)Nc2nccs2)CC1,.,.,.,.,.,.
Clc1ccc(OCc2nc(-c3ccncc3)no2)c(Br)c1,/,.,46.4,.,79.1,.
CC(C)OCCCNC(=O)c1cccs1,.,.,.,.,32.3,.
O=C1CN(C(=O)c2ccccc2F)c2ccccc2N1,.,.,.,.,.,.
SMILES,Pyk2 oligo antag,E coli WT exp,PostGolgi yeast,Ecoli tolC,PostGolgi ctrl,Candida biofilm
C=CCn1c2ccccc2c2nnc(SCC(=O)NC(C(=O)OC)C(C)C)nc21 (stereo not drawn),.,.,.,.,.,.
COc1cc(NC(=O)c2cccs2)c(OC)cc1NC(=O)CCn1nnc2ccccc21,.,.,.,.,.,.
Cn1c(SCCCC(=O)c2ccc(F)cc2)nnc1-c1ccncc1,.,.,.,/,.,.
Cc1cccc(C(=O)n2c(=S)nc3ccccn32)c1,.,.,.,/,.,.
CC(C)C(=O)Nc1cccc(C(=O)Nc2nnc(C(C)(C)C)s2)c1,.,.,.,/,.,.
Cc1ccc(-c2nnn(CC(=O)N(Cc3cccs3)C(C(=O)NC(C)(C)C)c3ccc(C)o3)n2)o1 (stereo not drawn),.,.,.,.,.,.
CCc1cc2c(C)cc(=O)oc2cc1OC(=O)C1CCCN1C(=O)OC(C)(C)C (stereo not drawn),/,.,.,.,.,.
CCSc1nnc(NC(=O)CSc2c(Cl)cccc2Cl)s1,-3.2,.,.,/,.,.
O=c1c(C(c2nnnn2C2CCCCC2)N2CCCCC2)coc2ccc(Cl)cc12 (stereo not drawn),.,.,77,.,87,.
O=c1[nH]c(=O)n(C2CCCCCC2)c(O)c1C=NCc1ccc(F)cc1,.,.,.,99,50,.
O=C(OCCN1CCOCC1)c1cccs1,.,.,.,/,.,.
Cn1c(C(=O)NCCCN2CCCC2=O)cc2c(=O)n3ccccc3nc21,/,/,/,.,/,.
CCC(=O)Oc1ccc(-c2nc(-c3cccnc3)no2)cc1,.,.,.,.,.,.
COC(=O)c1ccccc1NC(=O)c1ccc2c(c1)OCCO2,.,.,.,89,.,.
Cc1ccc(N(CC(=O)NCc2ccc(F)cc2)S(=O)(=O)c2cccs2)cc1,.,.,.,/,.,.
Cc1ccc(C2C(C#N)=C(N)SC(N)=C2C#N)cc1,.,.,.,.,40,.
COCCCn1c(SCC(=O)N2CCCC(C)C2)nnc1-c1ccco1 (stereo not drawn),.,.,.,.,.,.
c1ccc(-c2noc(-c3cccc4ccccc34)n2)cc1,.,.,.,70,.,.
CNCCCNCc1ccc(SC)cc1,/,.,.,/,.,/
COC(=O)Nc1ccc(S(=O)(=O)N2CCC(Cc3ccccc3)CC2)cc1,.,.,.,/,35,/
CCC(CC)C(=O)Nc1cccc(C(=O)Nc2ccc(S(=O)(=O)Nc3ccc(C)cc3)cc2)c1,.,.,.,/,.,/
Cc1cccc(-n2ncc3c(NCc4ccc5c(c4)OCO5)ncnc32)c1,.,.,.,76,.,.
O=C1CCCC2=C1C(O)(C(F)(F)F)C(=O)N2Cc1ccccc1 (stereo not drawn),.,.,.,.,.,/
CCC(C)NC(=O)C1CCN(S(=O)(=O)c2cccs2)CC1 (stereo not drawn),.,.,.,/,.,/
CCOc1ccc(OCC)c(NC(=O)CN2CCN(c3cccc(C)c3)C(C)C2)c1 (stereo not drawn),.,.,.,.,30,.
CCn1c(SCC(=O)Nc2nc3ccccc3s2)nc2c(c1=O)SC(C)C2 (stereo not drawn),/,.,.,.,51,.
Cc1nn(C)c(C)c1/C=N/N=C1\CCC2C3CCc4cc(O)ccc4C3CCC12C (stereo not drawn),.,.,.,/,.,/
Cn1c(SCC(=O)N2c3ccccc3Sc3ccc(Cl)cc32)nnc1-c1ccco1,.,.,53,65,60,/
Cc1[nH]c2ccccc2c1C(=O)Cn1c(=O)oc2ccccc21,.,.,.,/,.,/
CC(C)OC(=O)CN1CCN(C2c3ccccc3-c3ccccc32)CC1,.,.,.,.,.,.

# Bioassay records deposited in PubChem BioAssay by several laboratories.
